# FAS TE block = inhibitors of human fatty acid synthase thioesterase domain | P49327 | recombinant FAS-TE, OMFH fluorogenic substrate, fluorescence endpoint | inhibition, % at 15 µM | actives 0.67% (n = 360,000) | AID 602261;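 active = compounds whose normalised, plate-corrected inhibition of enzyme fluorescence in the single-dose primary screen is 50% or more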;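 also: 0% = DMSO with enzyme and 100% = substrate without enzyme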
# SENP1 inh = inhibitors of human SENP1 SUMO protease catalytic domain; inhibition, % at 10 µM; recombinant SENP1 catalytic domain, CyPet-SUMO1-YPet FRET cleavage; AID 624204; Q9P0U3; actives 0.21% (n = 360,000);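 active = inhibition at least 30% at 10 µM, raw YFP signal under a set limit, fluorescence ratio 0.5 to 1.5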;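 also: 0% = enzyme with DMSO and 100% = no enzyme wells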
#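 Test system: recombinant human SENP1 catalytic domain, His6-tagged / Medium: pH 8 Tris buffer with EDTA, NaCl, BME, BSA, NP40, catalase / Also added: SUMO1 FRET substrate flanked by Cypet and Ypet, 25 nM / Times: 50 min reaction at room temperature / Signal: FRET, CFP and YFP emission / Control set: no-enzyme low control and enzyme-plus-DMSO high control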
# Arrestin-AP2 inh = inhibitors of human beta-arrestin and AP2 interaction. FITC-arrestin peptide / GST-AP2 beads, flow cytometry; AP2 beta2 appendage carries R879A mutation. inhibition, % at 10 µM. actives 0.31% (n = 340,000);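 active = inhibition above a set limit, near 3 SD of compounds lacking own fluorescence, cut at about 54% in these data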;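 also: plate controls were DMSO wells for no effect and 5 µM unlabelled arrestin peptide for full effect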
#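 System: GST-AP2 R879A bound to glutathione beads, E. coli-expressed. Also added: 50 nM FITC-arrestin peptide. Schedule: compound with beads 12 min RT, then probe 1 h RT. Signal: bead flow cytometry, FITC channel. Read-out basis: percent response.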
# hiPSC survival = enhancers of human iPSC single-cell survival. AID 602274. actives 0.044% (n = 360,000). hiPSC single-cell survival, ATPlite luminescence; 100% = ROCK inhibitor wells, 0% = DMSO. survival enhancement, % at 20 µM; in the data active = survival enhancement above about 18%;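 also: cells exposed to compounds for 16 hours before the ATP read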
# NR3A LBD binder = modulates the human NR3A ligand-binding domain; NR3A LBD differential scanning fluorimetry, Tm shift; 0% = protein alone, 100% = glycine-bound protein; Tm shift relative to glycine control, % at 25 µM; actives 2.5% (n = 340,000); AID 1259313;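 active = melting temperature shift of at least 10% of the positive control shift, at one fixed dose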
# H9c2 protect = myocardial damage modulation in H9c2 cells | H9c2 cardiomyocytes, H2O2 injury protection, ATPLite, 2 h | protection from H2O2 cell death, % at 20 µM | actives 0.63% (n = 360,000) | AID 588492;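 active = compounds giving at least 50% protection of heart cells from peroxide-induced death in the single-dose screen, raw or plate-pattern-corrected value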;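 also: 0% = DMSO wells with peroxide and 100% = DMSO wells without peroxide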
# * = called active by the depositor; x = no result shown. This is a sample that favours compounds with a hit; in the whole collection about 4% have one here.
SMILES,FAS TE block,SENP1 inh,Arrestin-AP2 inh,hiPSC survival,NR3A LBD binder,H9c2 protect
COc1cc(-c2nnc3sc(-c4ccco4)nn23)cc(OC)c1OC,-8,0,10,1,-6,12
CN=Cc1nc(-c2ccccc2)oc1O,-6,2,26,-1,-16,-4
O=C1c2ccc(-c3ccc4c(c3)C(=O)N(CCCO)C4=O)cc2C(=O)N1CCCO,-7,0,6,2,1,20
CC(=O)Nc1cccc(NC(=O)c2cccc(-c3ccc(O)cc3)c2)c1,4,3,18,0,10*,-1
CN(C)c1ccc(NC(=O)Nc2ccc3snnc3c2)cc1,-3,4,3,-3,36*,-12
Cc1ncsc1C(=O)Nc1cccc(C(F)(F)F)c1,-2,0,8,0,27*,-2
CC1(C(=O)NS(=O)(=O)c2ccccc2OC(F)(F)F)CCN1C(=O)Cc1ccccc1 (configuration not stated),-10,3,x,3,x,-3
Oc1ccccc1-c1nc(NCc2ccccc2)c2ccccc2n1,26,1,13,0,16*,-14
O=C(Nc1cccc(-c2cn3cccnc3n2)c1)Nc1ccccc1F,3,0,-10,0,12*,23
Cc1cc(N/N=C/c2ccccc2O)nc(-c2ccccc2O)n1,2,1,-7,2,25*,43
O=C1NC[C@H](CCCCN2C[C@H](Cc3ccc(O)cc3)N(CCc3ccc(O)cc3)C(=O)C2=O)N(CCc2ccc(O)cc2)C1=O,-6,2,x,0,x,x
C/C(=N\OC(=O)c1ccc(Cl)cc1)c1sc(-c2ccccc2)nc1C,2,3,19,-2,5,-8
CCCCN(C)c1c(C)nc2ccc(C(=O)NCc3ccc4c(c3)OCO4)cn12,9,-5,x,-2,x,-5
COc1ccc(CCN2CC(C(=O)N(C)Cc3ccccn3)CCC2=O)cc1 (configuration not stated),-6,4,x,1,x,7
CCN1CCc2c(sc(NC(=O)Nc3ccc(Cl)c(Cl)c3)c2C(N)=O)C1,-60,-27,9,5,18*,27
COc1cccc(NC(=O)Nc2ccc(C(C)(C)C)cc2)c1,18,0,-4,-1,18*,-14
O=C1NC(Cc2ccccc2)c2nc3ccc(F)cc3c(=O)n2-c2ncccc21 (configuration not stated),-6,-1,x,0,x,31
Cc1ccc(NC(=O)CC2S/C(=N/N=C/c3c[nH]c4ccccc34)NC2=O)cc1 (configuration not stated),1,1,35,0,11*,-3
O=C(CC1SC(=Nc2ccccc2)N(Cc2ccccn2)C1=O)Nc1ccc(Br)cc1 (configuration not stated),28,-2,4,0,12*,7
CNC(=O)c1ccc(-c2sc3nc(N4CCOCC4)c4c(c3c2N)CC(C)(C)OC4)o1,0,-20,9,-1,-4,97*
O=C(COc1ccccc1Br)c1ccc(O)cc1O,-2,1,-4,-2,21*,-4
CN1OC[C@@H]2CN(Cc3ccccc3)[C@H](c3cccc(-c4ccccc4)c3)C[C@@H]21,28,0,x,-1,x,-18
CCOC(=O)C1=C(c2ccccc2)c2ccccc2OC1C(=O)OCC (configuration not stated),10,1,1,1,1,-4
CCOC(=O)C1CCN(C(=O)COC(=O)/C=C/c2ccc([N+](=O)[O-])cc2)CC1,7,3,1,0,-3,-11
Cc1cc(OCc2cc(C(=O)N3CCCCCC3)no2)cc(C)c1Cl,27,4,-3,0,11*,-7
